Assay results reported in ChEMBL document CHEMBL5150021, “Identification of 5-(Aryl/Heteroaryl)amino-4-quinolones as Potent Membrane-Disrupting Agents to Combat Antibiotic-Resistant Gram-Positive Bacteria” (J Med Chem, 2022).
≈ marks a conversion by molar mass, not a printed value.

Tests used:
Staphylococcus aureus = experiment: Antibacterial activity against methicillin resistant Staphylococcus aureus FPR3757 assessed as inhibition of bacterial growth incubated for 24 hrs by CLSI based method; format: functional; details: read-out: MIC100
Method in brief: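 It was mixed 1:1 with twofold serial compound dilutions and incubated stationary at 37 °C for 24 h. MIC was the lowest concentration giving complete inhibition of observable growth, with an oxacillin control.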

Erythrocyte = experiment: Hemolytic activity in sheep erythrocytes at 32 ug/ml incubated for 1 hr; format: toxicity, cell-based, Ovis aries; details: dose 32 µg/ml
Method in brief: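 4% sheep erythrocytes mixed 1:1 with twofold serial compound dilutions in PBS, incubated stationary 1 h at 37 °C, then centrifuged at 500g for 5 min. Supernatant A540 is measured and percent hemolysis is calculated relative to DMSO vehicle (0%) and Triton X-100 (100%). Triplicate, mean ± SD.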

In the case of Cc1onc(-c2ccccc2)c1C(=O)N[C@@H]1C(=O)N2[C@@H]1SC(C)(C)[C@@H]2C(=O)O [OXACILLIN], the MIC (Staphylococcus aureus) is reported as 64 µg/mL (≈ 159 µM).

With FC(F)(F)c1ccc2c(Nc3ccc(N4CCOCC4)cc3)cc(C(F)(F)F)nc2c1 the MIC (Staphylococcus aureus) was over 16 µg/mL.

With N#Cc1cccc(Nc2cc(C(F)(F)F)nc3cc(C(F)(F)F)ccc23)c1 the MIC (Staphylococcus aureus) was over 32 µg/mL.

In the case of O=c1cc(C(F)(F)F)[nH]c2cc(C(F)(F)F)cc(Nc3cccc4[nH]ncc34)c12, the MIC (Staphylococcus aureus) is reported as 2 µg/mL (≈ 4.85 µM).

FC(F)(F)Oc1cccc(Nc2cc(C(F)(F)F)nc3c(C(F)(F)F)cccc23)c1 gave an MIC (Staphylococcus aureus) of 1 µg/mL (≈ 2.27 µM).

FC(F)(F)c1ccc2c(Nc3cccc(I)c3)cc(C(F)(F)F)nc2c1 was tested, and the MIC (Staphylococcus aureus) was 0.25 µg/mL (≈ 0.518 µM).

CSc1ccc2c(O)cc(C(F)(F)F)nc2c1 gave an MIC (Staphylococcus aureus) of 640 µg/mL (≈ 2470 µM).

O=c1cc(C(F)(F)F)[nH]c2cc(C(F)(F)F)ccc12 was tested, and the MIC (Staphylococcus aureus) was 5 µg/mL (≈ 17.8 µM).

FC(F)(F)Oc1cccc(Nc2cc(C(F)(F)F)nc3cc(OC(F)(F)F)ccc23)c1 gave an MIC (Staphylococcus aureus) of 1 µg/mL (≈ 2.19 µM).

Compound FC(F)(F)c1ccc(Nc2cc(N3CCOCC3)c3ccc(C(F)(F)F)cc3n2)nc1 has an MIC (Staphylococcus aureus) of 8 µg/mL (≈ 18.1 µM).

In the case of COC(=O)c1cc(Nc2cc(C(F)(F)F)nc3cc(C(F)(F)F)ccc23)ccn1, the MIC (Staphylococcus aureus) is reported as over 32 µg/mL.

Compound FC(F)(F)c1ccc(Nc2cc(N3CCNCC3)c3ccc(C(F)(F)F)cc3n2)nc1 has an MIC (Staphylococcus aureus) of 4 µg/mL (≈ 9.06 µM).

Compound Fc1ccc(Nc2cc(C(F)(F)F)nc3cc(C(F)(F)F)ccc23)cc1F has an MIC (Staphylococcus aureus) of 0.125 µg/mL (≈ 0.319 µM).

FC(F)c1cc(Nc2cccc(OC(F)(F)F)c2)c2ccc(C(F)(F)F)cc2n1 was tested, and the MIC (Staphylococcus aureus) was 0.5 µg/mL (≈ 1.18 µM).

FC(F)(F)Oc1cccc2c(Nc3ccc(C(F)(F)F)cn3)cc(C(F)(F)F)nc12 gave an MIC (Staphylococcus aureus) of 1 µg/mL (≈ 2.27 µM).

FC(F)(F)c1ccc2c(Nc3ccc(C(F)(F)F)nc3)cc(C(F)(F)F)nc2c1 gave an MIC (Staphylococcus aureus) of over 32 µg/mL.

Compound COc1ccc2c(Nc3ccc(C(F)(F)F)cn3)cc(C(F)(F)F)nc2c1 has an MIC (Staphylococcus aureus) of 32 µg/mL (≈ 82.6 µM).

In the case of FC(F)(F)c1ccc2c(Nc3ccc(Cl)c(Cl)c3)nc(C(F)(F)F)nc2c1, the MIC (Staphylococcus aureus) is reported as 0.5 µg/mL (≈ 1.17 µM).

In the case of FC(F)(F)c1ccc2c(Nc3ccncc3)cc(C(F)(F)F)nc2c1, the MIC (Staphylococcus aureus) is reported as over 32 µg/mL.

With Fc1cc(F)c2nc(C(F)(F)F)cc(Nc3ccc(C(F)(F)F)cn3)c2c1F the MIC (Staphylococcus aureus) was over 32 µg/mL.

Compound FC(F)(F)c1ccc(Nc2nc(C(F)(F)F)nc3nc(C(F)(F)F)ccc23)nc1 has an MIC (Staphylococcus aureus) of over 32 µg/mL.

OCc1cccc(Nc2cc(C(F)(F)F)nc3cc(C(F)(F)F)ccc23)c1 was tested, and the MIC (Staphylococcus aureus) was over 16 µg/mL.

O=c1cc(C(F)(F)F)[nH]c2cc(F)cc(Nc3ccc(C(F)(F)F)cn3)c12 was tested, and the MIC (Staphylococcus aureus) was 1 µg/mL (≈ 2.56 µM) and the Activity (Erythrocyte) was “Non-Toxic”.

With CN(C)S(=O)(=O)c1ccc2c(Nc3cccc(OC(F)(F)F)c3)cc(C(F)(F)F)nc2c1 the MIC (Staphylococcus aureus) was 8 µg/mL (≈ 16.7 µM).

For FC(F)(F)c1ccc2c(Nc3ncccn3)cc(C(F)(F)F)nc2c1, the MIC (Staphylococcus aureus) was over 32 µg/mL.

In the case of O=C1Cc2cc(Nc3cc(C(F)(F)F)nc4cc(C(F)(F)F)ccc34)ccc2N1, the MIC (Staphylococcus aureus) is reported as over 32 µg/mL.

Work on CN(C)c1ccc(Nc2cc(C(F)(F)F)cc3[nH]c(C(F)(F)F)cc(=O)c23)nc1 yielded an MIC (Staphylococcus aureus) of 2 µg/mL (≈ 4.8 µM).

FC(F)(F)c1ccc2c(Nc3cc(Cl)ccn3)cc(C(F)(F)F)nc2c1 was tested, and the MIC (Staphylococcus aureus) was 2 µg/mL (≈ 5.11 µM).

Work on FC(F)(F)c1ccc2c(Nc3cccc(N4CCOCC4)c3)cc(C(F)(F)F)nc2c1 yielded an MIC (Staphylococcus aureus) of over 16 µg/mL.

Compound CCc1ccc2c(O)cc(C(F)(F)F)nc2c1 has an MIC (Staphylococcus aureus) of 640 µg/mL (≈ 2650 µM).

Compound FC(F)(F)c1ccc2c(N3CCOCC3)cc(C(F)(F)F)nc2c1 has an MIC (Staphylococcus aureus) of over 32 µg/mL.

For COc1ccc2c(Nc3ccc(F)c(F)c3)cc(C(F)(F)F)nc2c1, the MIC (Staphylococcus aureus) was over 32 µg/mL.

Fc1ccc2c(Nc3cccc(OC(F)(F)F)c3)cc(C(F)(F)F)nc2c1 gave an MIC (Staphylococcus aureus) of 2 µg/mL (≈ 5.12 µM).

Fc1ccc(Nc2cnnc3cc(C(F)(F)F)ccc23)cc1F was tested, and the MIC (Staphylococcus aureus) was over 32 µg/mL.

Compound FC(F)(F)Oc1cccc2c(Nc3ccc(Cl)c(Cl)c3)cc(C(F)(F)F)nc12 has an MIC (Staphylococcus aureus) of 0.5 µg/mL (≈ 1.13 µM).

O=c1cc(C(F)(F)F)[nH]c2cc(C(F)(F)F)cc(N3CCOCC3)c12 was tested, and the MIC (Staphylococcus aureus) was over 32 µg/mL.

With FC(F)(F)Oc1cccc(Oc2cc(C(F)(F)F)nc3cc(C(F)(F)F)ccc23)c1 the MIC (Staphylococcus aureus) was over 32 µg/mL.

FC(F)(F)c1ccc2c(Nc3cccc4[nH]ncc34)cc(C(F)(F)F)nc2c1 showed an MIC (Staphylococcus aureus) of over 32 µg/mL.

In the case of CN(c1ccc(C(F)(F)F)cc1)c1cc(C(F)(F)F)nc2cc(C(F)(F)F)ccc12, the MIC (Staphylococcus aureus) is reported as over 32 µg/mL.

Fc1ccc2c(Nc3ccc(C(F)(F)F)cn3)cc(C(F)(F)F)nc2c1 was tested, and the MIC (Staphylococcus aureus) was 1 µg/mL (≈ 2.66 µM) and the Activity (Erythrocyte) was “Non-Toxic”.

In the case of FC(F)(F)c1cccc(Nc2cc(C(F)(F)F)nc3cc(C(F)(F)F)ccc23)c1, the MIC (Staphylococcus aureus) is reported as 0.25 µg/mL (≈ 0.589 µM).

In the case of Fc1cccc(Nc2cc(C(F)(F)F)nc3cc(C(F)(F)F)ccc23)c1, the MIC (Staphylococcus aureus) is reported as 4 µg/mL (≈ 10.7 µM).

In the case of FC(F)(F)c1ccc2c(Nc3nccs3)cc(C(F)(F)F)nc2c1, the MIC (Staphylococcus aureus) is reported as 1 µg/mL (≈ 2.75 µM).

For Cn1cc(Nc2cc(C(F)(F)F)nc3cc(C(F)(F)F)ccc23)ccc1=O, the MIC (Staphylococcus aureus) was over 32 µg/mL.

FC(F)(F)c1ccc2c(N3CCc4cccnc43)cc(C(F)(F)F)nc2c1 gave an MIC (Staphylococcus aureus) of over 32 µg/mL.

Compound FC(F)(F)c1ccc2c(Nc3ccc4c(c3)OCO4)cc(C(F)(F)F)nc2c1 has an MIC (Staphylococcus aureus) of over 4 µg/mL.

With COc1ccc2c(O)cc(C(F)(F)F)nc2c1 the MIC (Staphylococcus aureus) was 640 µg/mL (≈ 2630 µM).
